The source made the active and inactive calls. The calls are words filed in the database; no cut-off is given here.
Columns and labels:
[1] = tested on: PC-3; assay: Induction of apoptosis in human PC3 cells assessed as late apoptotic cells at 10 uM incubated for 24 hrs by annexin V-FITC and propidium iodide staining based flow cytometry analysis (reference value: 0.52 %); format: functional
[2] = species: Homo sapiens; assay: Induction of apoptosis in human UPN2 cells assessed as increase in caspase-3/7 activation at 10 uM incubated for 48 hrs by luminometric caspase-glo 3/7 assay; format: functional, cell-based
How it was run: (§1)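 Cells in RPMI or DMEM with 10% heat-inactivated FBS and penicillin/streptomycin, 37 °C, 5% CO2, treated with 10 µM compound for 48 h. Caspase-3 and caspase-7 activity read by luminescent Caspase-Glo 3/7 assay, reported as fold induction over untreated cells; mean ± SD of three independent experiments, each in triplicate.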

[3] = species: Homo sapiens; assay: Antiproliferative activity against human SKMG3 cells assessed as reduction in cell viability at 10 uM incubated for 48 hrs by cell titer-glo assay; format: functional, cell-based
How it was run: (§2)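 Cells plated and treated 24 h later with 10 µM compound for 48 h; viable cells quantified by CellTiter-Glo ATP luminescence. Expressed as percentage of viable cells relative to untreated; mean ± SD of three independent experiments, each in triplicate.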

[4] = tested on: LN-229; assay: Cell cycle arrest in human LN229 cells assessed as cell accumulation at G2/M phase at 10 uM incubated for 24 hrs by propidium iodide staining based flow cytometry analysis relative to control; format: functional
[5] = tested on: LN-229; assay: Cell cycle arrest in human LN229 cells assessed as cell accumulation at G1 phase at 10 uM incubated for 48 hrs by propidium iodide staining based flow cytometry analysis relative to control; format: functional
[6] = tested on: Jurkat; assay: Cell cycle arrest in human Jurkat cells assessed as increase in cell accumulation at G0/G1 phase at 10 uM incubated for 24 hrs by propidium iodide staining based flow cytometry analysis; format: functional
[7] = Metal chelating activity assessed as Zn2+-compound complex formation by measuring stability constant for ZnHL using pre-Zn2+-complexed compound (ZnL) in 0.15M NaCl at 298.1K by potentiometric titration analysis
How it was run: (§3)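 Glass-electrode potentiometric titration with an Ag/AgCl reference in saturated KCl. The electrode was calibrated as an [H+] probe against standardized HCl with CO₂-free NaOH, using Gran's method (pKw 13.73(1)). Range was pH 2.0–11.0, with metal and ligand at 1×10⁻³ to 5×10⁻³ M in 1:1 ratio. At least two curves per compound were merged and fitted with HYPERQUAD.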

[8] = Metal chelating activity assessed as Zn2+-compound complex formation by measuring stability constant for ZnL in 0.15M NaCl at 298.1K by potentiometric titration analysis; how it was run: as §3
[9] = tested on: PC-3; assay: Induction of cellular senescence in human PC3 cells assessed as flattened cells at 10 uM incubated for 24 hrs by phase contrast microscopy; format: functional, cell-based
How it was run: (§4)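 LN229 and PC3 cells, 12×10^4 per well in 6-well plates, treated with 10 µM compound for 24 h. Senescence-associated β-gal staining: fixed in 2% formaldehyde/0.2% glutaraldehyde for 10 min at RT, stained with 1 mg/mL X-gal at 37 °C for 24 h without CO2. Blue cells counted in at least 10 fields at 10x and given as percent of total; four independent experiments. Morphology viewed by phase contrast at ×100.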

[10] = tested on: Jurkat; assay: Cell cycle arrest in human Jurkat cells assessed as decrease in cell accumulation at G2 phase at 10 uM incubated for 24 hrs by propidium iodide staining based flow cytometry analysis; format: functional
[11] = tested on: LN-229; assay: Induction of cellular senescence in human LN229 cells assessed as larger volume of cell at 10 uM incubated for 24 hrs by phase contrast microscopy; format: functional, cell-based; how it was run: as §4
[12] = tested on: U-87 MG; assay: Cell cycle arrest in human U87MG cells assessed as decrease in cell accumulation at G2 phase at 10 uM incubated for 24 hrs by propidium iodide staining based flow cytometry analysis; format: functional; conditions: U-87MG ATCC
[13] = tested on: PC-3; assay: Inhibition of colony formation in human PC3 cells at 10 uM incubated for 4 hrs by crystal violet staining based colony counting method; format: functional, cell-based
How it was run: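 LN229 and PC3 cells treated for 4 h with compound (10 µM) or with etoposide (30 µM positive control), washed, trypsinized and replated at 3000 cells per 60-mm plate. Colonies grown 7–10 days, fixed and stained with 0.5% crystal violet in 70% ethanol, and counted. Reported as percent of control; four independent experiments, each in duplicate.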

[14] = tested on: JeKo-1; assay: Antiproliferative activity against human JeKo1 cells assessed as reduction in cell viability at 10 uM incubated for 48 hrs by cell titer-glo assay; format: functional, cell-based; how it was run: as §2
[15] = Metal chelating activity assessed as Zn2+-compound complex formation by measuring stability constant for ZnL(OH) using pre-Zn2+-complexed compound (ZnL) in 0.15M NaCl at 298.1K by potentiometric titration analysis; how it was run: as §3
[16] = Metal chelating activity assessed as Zn2+-compound complex formation by measuring stability constant for ZnHL in 0.15M NaCl at 298.1K by potentiometric titration analysis; how it was run: as §3
[17] = tested on: LN-229; assay: Antiproliferative activity against human LN229 cells assessed as reduction in cell viability at 10 uM incubated for 48 hrs in presence of Zn2+ ion by MTT assay; format: functional, cell-based
How it was run: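 LN229 and PC3 cells plated, then 24 h later given 10 µM compound with or without 15 µM ZnCl2, CuCl2, FeCl2 or FeCl3 for 48 h. Medium replaced, MTT (12 mM solution) added for 4 h, formazan dissolved in DMSO, absorbance read at 540 nm. Percent viable versus untreated; mean ± SD of three experiments in triplicate.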

[18] = Metal chelating activity assessed as Zn2+-compound complex formation by measuring stability constant for ZnL(OH) in 0.15M NaCl at 298.1K by potentiometric titration analysis; how it was run: as §3
[19] = tested on: Z-138; assay: Induction of apoptosis in human Z138 cells assessed as increase in caspase-3/7 activation at 10 uM incubated for 48 hrs by luminometric caspase-glo 3/7 assay; format: functional, cell-based; how it was run: as §1
[20] = tested on: LN-229; assay: Cell cycle arrest in human LN229 cells assessed as cell accumulation at G2/M phase at 10 uM incubated for 48 hrs by propidium iodide staining based flow cytometry analysis relative to control; format: functional
[21] = tested on: Jurkat; assay: Induction of apoptosis in human Jurkat cells assessed as increase in caspase-3/7 activation at 10 uM incubated for 48 hrs by luminometric caspase-glo 3/7 assay; format: functional, cell-based; how it was run: as §1
[22] = species: Homo sapiens; assay: Antiproliferative activity against human JMV2 cells assessed as reduction in cell viability at 10 uM incubated for 48 hrs by cell titer-glo assay; format: functional, cell-based; how it was run: as §2
[23] = Metal chelating activity assessed as Zn2+-compound complex formation by measuring stability constant for ZnL(OH) in 0.15M NaCl and hydroalcoholic solutions (H2O/EtOH 70:30) at 298.1K by potentiometric titration analysis; how it was run: as §3
[24] = Metal chelating activity assessed as Zn2+-compound complex formation by measuring stability constant for ZnL in 0.15M NaCl and hydroalcoholic solutions (H2O/EtOH 70:30) at 298.1K by potentiometric titration analysis; how it was run: as §3
[25] = Metal chelating activity assessed as Zn2+-compound complex formation by measuring stability constant for ZnL(OH) using pre-Zn2+-complexed compound (ZnL) in 0.15M NaCl and hydroalcoholic solutions (H2O/EtOH 70:30) at 298.1K by potentiometric titration analysis; how it was run: as §3

| Compound | Activity [1] | Activity [2] | Activity [3] | Activity [4] | Activity [5] | Activity [6] | Activity [9] | Activity [10] | Activity [11] | Activity [12] | inhibition [13] | Activity [14] | Activity [17] | Activity [19] | Activity [20] | Activity [21] | Activity [22] | other results |
| --- | --- | --- | --- | --- | --- | --- | --- | --- | --- | --- | --- | --- | --- | --- | --- | --- | --- | --- |
| c1ccc(CNCCN(CCNCc2ccccn2)Cc2ccc3ccccc3c2)nc1 | 2.17% | Active | Active | 22.1% | 74.7% | Active | Active | Active | Active | Active | inactive | Active | inactive | Active | 14.4% | Active | Active | log K [7]: 3.65; log K [8]: 13; log K [15]: -10.8; log K [16]: 16.7; log K [18]: 2.25 |
| CN(CCNCc1ccccn1)CCNCc1ccccn1 | 2.13% | Active | Active | 22.1% | 66.1% | Active | Active | Active | Active | Active | inactive | Active | inactive | Active | 20.2% | Active | Active | log K [23]: 2.81; log K [24]: 13.4; log K [25]: -10.6 |

Source: ChEMBL document CHEMBL4376884, “Toward a Rational Design of Polyamine-Based Zinc-Chelating Agents for Cancer Therapies” (J Med Chem, 2020)
